The term IC50 denotes the concentration that inhibits the measured activity by half. A low value points to greater potency.

The values below come from BindingDB's records for doi:10.1021/jm00089a014 (Genentech, 1992).

*1 amine or outer side, *2 acyl side, *3 side chain or, on linkers, in order; H or OH if unused. Where a SMILES comes first, the peptide text is derived from it. Bridges are numbered along the chain shown (N, C = ends). [ ]: non-standard residue; d: D form. Cys(O)(CH2CO) = O=C([C@H](C[S+]([O-])CC(=O)[*:3])N[*:1])[*:2]

Chain of Integrin alpha-IIb/beta-3 (P05106 27-788 limits assumed): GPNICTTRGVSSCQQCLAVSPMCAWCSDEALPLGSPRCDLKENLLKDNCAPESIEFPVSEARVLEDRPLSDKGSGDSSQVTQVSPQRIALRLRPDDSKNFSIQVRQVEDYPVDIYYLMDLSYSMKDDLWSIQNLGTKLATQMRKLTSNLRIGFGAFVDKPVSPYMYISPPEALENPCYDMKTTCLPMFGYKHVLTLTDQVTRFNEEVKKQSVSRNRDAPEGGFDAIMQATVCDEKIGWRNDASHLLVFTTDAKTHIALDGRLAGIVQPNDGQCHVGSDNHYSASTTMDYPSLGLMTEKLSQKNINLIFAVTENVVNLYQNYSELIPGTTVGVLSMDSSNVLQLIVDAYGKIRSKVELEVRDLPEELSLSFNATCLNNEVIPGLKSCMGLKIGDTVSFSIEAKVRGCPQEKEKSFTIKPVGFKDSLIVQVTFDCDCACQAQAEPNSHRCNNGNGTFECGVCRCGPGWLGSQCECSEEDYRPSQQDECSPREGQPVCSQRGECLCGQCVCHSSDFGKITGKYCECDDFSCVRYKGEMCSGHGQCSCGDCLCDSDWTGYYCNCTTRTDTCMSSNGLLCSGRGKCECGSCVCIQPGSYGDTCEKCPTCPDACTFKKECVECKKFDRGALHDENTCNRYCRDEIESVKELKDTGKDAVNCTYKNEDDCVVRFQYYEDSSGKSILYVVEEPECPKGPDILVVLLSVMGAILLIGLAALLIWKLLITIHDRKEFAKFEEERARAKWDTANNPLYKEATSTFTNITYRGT
Chain of Integrin alpha-IIb/beta-3 (P08514 32-887 limits assumed): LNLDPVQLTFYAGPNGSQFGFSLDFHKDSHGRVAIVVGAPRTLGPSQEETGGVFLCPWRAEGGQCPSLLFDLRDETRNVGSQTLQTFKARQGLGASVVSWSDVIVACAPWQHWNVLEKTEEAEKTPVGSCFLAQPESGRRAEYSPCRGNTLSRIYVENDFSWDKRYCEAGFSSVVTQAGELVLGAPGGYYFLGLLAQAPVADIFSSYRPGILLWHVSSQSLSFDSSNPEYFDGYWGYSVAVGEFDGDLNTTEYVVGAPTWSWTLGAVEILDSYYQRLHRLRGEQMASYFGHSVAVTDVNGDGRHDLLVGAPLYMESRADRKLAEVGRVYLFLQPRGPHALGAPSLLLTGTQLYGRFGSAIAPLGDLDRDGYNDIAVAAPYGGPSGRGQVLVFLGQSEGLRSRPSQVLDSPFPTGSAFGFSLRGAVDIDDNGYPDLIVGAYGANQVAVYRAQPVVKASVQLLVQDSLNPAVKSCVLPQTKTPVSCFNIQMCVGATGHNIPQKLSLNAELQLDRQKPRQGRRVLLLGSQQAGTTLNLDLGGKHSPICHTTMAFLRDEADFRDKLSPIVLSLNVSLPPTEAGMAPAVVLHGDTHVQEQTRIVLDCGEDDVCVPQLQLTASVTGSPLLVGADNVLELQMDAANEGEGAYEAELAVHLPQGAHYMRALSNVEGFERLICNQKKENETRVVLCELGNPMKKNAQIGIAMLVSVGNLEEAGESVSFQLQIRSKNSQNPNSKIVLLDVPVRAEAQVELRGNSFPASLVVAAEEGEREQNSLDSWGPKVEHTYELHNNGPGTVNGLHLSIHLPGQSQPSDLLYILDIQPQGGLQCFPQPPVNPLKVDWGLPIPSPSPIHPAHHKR
Chain of Integrin alpha-IIb/beta-3 (P08514 891-1039 limits assumed): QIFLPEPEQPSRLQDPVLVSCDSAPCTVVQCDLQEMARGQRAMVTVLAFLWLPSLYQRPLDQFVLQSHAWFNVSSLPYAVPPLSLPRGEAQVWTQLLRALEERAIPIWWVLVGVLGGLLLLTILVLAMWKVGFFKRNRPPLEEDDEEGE

The assay addresses Integrin alpha-IIb/beta-3 (Homo sapiens, UniProt P08514+P05106). Nature of the assay: Inhibition of ADP-induced platelet aggregation in human platelet-rich plasma. The gist of the method: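 Human blood drawn into 3.8% sodium citrate (9:1); PRP from 180g spin, 12 min, 22 °C; count adjusted to 3 × 10^8/mL with PPP. PRP preincubated with test sample 5 min at 37 °C in aggregometer, then ADP 17.2 µM final. Inhibition from transmittance change at 5 min versus no-sample maximum; 12-14 concentrations over ~200-fold range; IC50 by four-parameter fit; n ≥ 3.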
As to `N=C(N)NCCC[C@@H]1NC(=O)CNC(=O)C(c2cccc3ccccc23)SC[C@@H](C(=O)O)NC(=O)[C@H](CC(=O)O)NC(=O)CNC1=O` (stereo not given in full), the IC50 turned out to be 0.78 µM.

With `N=C(N)NCCC[C@@H]1NC(=O)[C@H](Cc2ccc(O)cc2)NC(=O)CSC[C@@H](C(=O)O)NC(=O)[C@H](CC(=O)O)NC(=O)CNC1=O` ({CH2CO}-YRGDC-OH; thioether N-5), the IC50 turned out to be 0.15 µM.

`CSCC[C@@H]1NC(=O)CSC[C@@H](C(=O)O)NC(=O)[C@H](CC(=O)O)NC(=O)CNC(=O)[C@H](CCCNC(=N)N)NC1=O` yielded an IC50 of 1.06 µM.

In turn, `N=C(N)NCCC[C@H](N)C(=O)NCC(=O)N[C@@H](CC(=O)O)C(=O)N[C@@H](Cc1ccc(O)cc1)C(=O)O` (H-RGDY-OH) registered an IC50 of 94 µM.

Consider `N=C(N)NCCC[C@@H]1NC(=O)[C@@H]2CCCN2C(=O)CSC[C@@H](C(=O)O)NC(=O)[C@H](CC(=O)O)NC(=O)CNC1=O` ({CH2CO}-PRGDC-OH; thioether N-5), for which it took 0.43 µM to reach half-maximal inhibition (IC50).

In turn, `N=C(N)NCCC[C@@H]1NC(=O)CNC(=O)C(c2ccc(C(F)(F)F)cc2)SC[C@@H](C(=O)O)NC(=O)[C@H](CC(=O)O)NC(=O)CNC1=O` (stereo not given in full) registered an IC50 of 0.9 µM.

`N=C(N)NCCC[C@@H]1NC(=O)[C@@H](Cc2ccccc2)NC(=O)CSC[C@@H](C(=O)O)NC(=O)[C@H](CC(=O)O)NC(=O)CNC1=O` returned an IC50 of 18.5 µM.

In turn, `N=C(N)NCCC[C@@H]1NC(=O)CNC(=O)CSC[C@@H](C(N)=O)NC(=O)[C@H](CC(=O)O)NC(=O)CNC1=O` ({CH2CO}-GRGDC-NH2; thioether N-5) registered an IC50 of 150 µM.

`N=C(N)NCCC[C@@H]1NC(=O)[C@H](CC(N)=O)NC(=O)C[S+]([O-])C[C@@H](C(=O)O)NC(=O)[C@H](CC(=O)O)NC(=O)CNC1=O` (stereo not given in full) gave an IC50 of 0.46 µM.

The compound `N=C(N)NCCC[C@@H]1NC(=O)[C@H](CC(N)=O)NC(=O)CSC[C@@H](C(=O)O)NC(=O)[C@H](CC(=O)O)NC(=O)CNC1=O` ({CH2CO}-NRGDC-OH; thioether N-5) returned an IC50 of 0.31 µM.

In the case of `N=C(N)NCCC[C@@H]1NC(=O)CNC(=O)C(c2ccc(-c3ccccc3)cc2)SC[C@@H](C(=O)O)NC(=O)[C@H](CC(=O)O)NC(=O)CNC1=O` (stereo not given in full), the midpoint of inhibition, the IC50, lay at 1.48 µM.

The compound `CC(C)C[C@@H]1NC(=O)CSC[C@@H](C(=O)O)NC(=O)[C@H](CC(=O)O)NC(=O)CNC(=O)[C@H](CCCNC(=N)N)NC1=O` had an IC50 of 0.2 µM.

The compound `CC(C)C[C@H](NC(=O)[C@H](CC(=O)O)NC(=O)CNC(=O)[C@H](CCCNC(=N)N)NC(=O)CN)C(=O)O` (H-GRGDL-OH) returned an IC50 of 170 µM.

`C[C@@H]1NC(=O)C[S+]([O-])C[C@@H](C(=O)O)NC(=O)[C@H](CC(=O)O)NC(=O)CNC(=O)[C@H](CCCNC(=N)N)NC1=O` (stereo not given in full): half-maximal inhibition (IC50) required 0.61 µM.

The compound `N=C(N)NCCC[C@@H]1NC(=O)[C@@H](Cc2c[nH]c3ccccc23)NC(=O)CSC[C@@H](C(=O)O)NC(=O)[C@H](CC(=O)O)NC(=O)CNC1=O` displayed an IC50 of 4.78 µM.

Take `N=C(N)NCCC[C@@H]1NC(=O)CCNC(=O)CSC[C@@H](C(=O)O)NC(=O)[C@H](CC(=O)O)NC(=O)CNC1=O`: the IC50 amounted to 34.3 µM.

In turn, `N=C(N)NCCC[C@@H]1NC(=O)CNC(=O)C(c2ccccc2C(F)(F)F)SC[C@@H](C(=O)O)NC(=O)[C@H](CC(=O)O)NC(=O)CNC1=O` (stereo not given in full) had an IC50 of 0.15 µM.

`NC(N)=NCCC[C@H](N)C(=O)NCC(=O)N[C@@H](CC(=O)O)C(=O)N[C@@H](Cc1ccccc1)C(=O)O` (H-RGDF-OH) returned an IC50 of 43 µM.

In turn, `C[C@H](O)[C@H]1NC(=O)CSC[C@@H](C(=O)O)NC(=O)[C@H](CC(=O)O)NC(=O)CNC(=O)[C@H](CCCN=C(N)N)NC1=O` returned an IC50 of 2.92 µM.

For `N=C(N)NCCC[C@@H]1NC(=O)[C@@H](Cc2cnc[nH]2)NC(=O)CSC[C@@H](C(=O)O)NC(=O)[C@H](CC(=O)O)NC(=O)CNC1=O`, it took 1.08 µM to reach half-maximal inhibition (IC50).

As to `N=C(N)NCCC[C@@H]1NC(=O)[C@@H](Cc2ccc(O)cc2)NC(=O)C[S+]([O-])C[C@@H](C(=O)O)NC(=O)[C@H](CC(=O)O)NC(=O)CNC1=O` (stereo not given in full), the IC50 is 0.12 µM.

Consider `CC(C)[C@@H]1NC(=O)C[S+]([O-])C[C@@H](C(=O)O)NC(=O)[C@H](CC(=O)O)NC(=O)CNC(=O)[C@H](CCCNC(=N)N)NC1=O` (stereo not given in full) (VRGD[Cys(O)(CH2CO)]-OH; lactam N-5), for which the IC50 amounted to 0.21 µM.

With `N=C(N)NCCC[C@@H]1NC(=O)CNC(=O)C[S+]([O-])C[C@@H](C(=O)O)NC(=O)[C@H](CC(=O)O)NC(=O)CNC1=O` (stereo not given in full), 0.37 µM corresponded to half-maximal inhibition (IC50).

Turning to `N=C(N)NCCC[C@@H]1NC(=O)[C@H](CCC(=O)O)NC(=O)CSC[C@@H](C(=O)O)NC(=O)[C@H](CC(=O)O)NC(=O)CNC1=O`, the midpoint of inhibition, the IC50, lay at 4.6 µM.

For the compound `N=C(N)NCCC[C@@H]1NC(=O)[C@H](Cc2ccc(O)cc2)NC(=O)C[S+]([O-])C[C@@H](C(=O)O)NC(=O)[C@H](CC(=O)O)NC(=O)CNC1=O` (stereo not given in full), half-maximal inhibition (IC50) required 0.45 µM.

`N=C(N)NCCC[C@@H]1NC(=O)CSC[C@@H](C(=O)O)NC(=O)[C@H](CC(=O)O)NC(=O)CNC1=O` ({CH2CO}-RGDC-OH; thioether N-4) gave an IC50 greater than 2 µM.

In the case of `N=C(N)NCCC[C@@H]1NC(=O)[C@H]2CCCN2C(=O)CSC[C@@H](C(=O)O)NC(=O)[C@H](CC(=O)O)NC(=O)CNC1=O` ({CH2CO}-[dP]RGDC-OH; thioether N-5), inhibition was half-maximal at 1.96 µM (IC50).

On to `N=C(N)NCCC[C@@H]1NC(=O)CNC(=O)CSC[C@@H](C(=O)O)NC(=O)[C@H](CC(=O)O)NC(=O)CNC1=O` ({CH2CO}-GRGDC-OH; thioether N-5), for which inhibition was half-maximal at 5 µM (IC50).

With `N=C(N)NCCC[C@@H]1NC(=O)[C@H](Cc2c[nH]c3ccccc23)NC(=O)CSC[C@@H](C(=O)O)NC(=O)[C@H](CC(=O)O)NC(=O)CNC1=O`, 0.46 µM corresponded to half-maximal inhibition (IC50).

As for `N=C(N)NCCC[C@@H]1NC(=O)[C@H](CO)NC(=O)CSC[C@@H](C(=O)O)NC(=O)[C@H](CC(=O)O)NC(=O)CNC1=O`, the IC50 turned out to be 0.48 µM.
